Like-named read-outs stand apart in the source and are kept apart here.
Columns and labels:
Format in all cases: cell-based, human
[1] = test system: MRC-5 fibroblasts; test: MTT cell viability assay, MRC-5 normal fibroblasts; settings: for GI50: read-out: GI50 values (M) mean ± SD, MRC-5
How it was run: (§1)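 Cells were seeded at 3 × 10^3 per well and grown for 24 h at 37 °C/5% CO2. A T0 plate was read at dosing and the others after 72 h. MTT (5 mg mL−1 in PBS) was added for 2.5 h, formazan dissolved in DMSO, and absorbance read at 550 nm. GI50 was interpolated, in triplicate. SI compares MRC-5 with cancer-line activity.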

[2] = test system: MCF-7 breast cancer cells; test: MTT cell viability assay, MCF-7; settings: for Selectivity indices (SI), MCF-7: MCF-7 versus MRC-5 fibroblasts
How it was run: as §1

[3] = test system: HCT-116 colorectal carcinoma cells; test: MTT cell viability assay, HCT-116; settings: for Selectivity indices (SI), HCT-116: HCT-116 versus MRC-5 fibroblasts
How it was run: as §1

[4] = test system: HCT-116 cells; test: Clonogenic assay, HCT-116 colony formation; settings: 10 μM, 24 h exposure; second group, printed as HCT-116
How it was run: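 HCT-116 cells (RPMI 1640, 10% FBS, 1% glutamine) were seeded at 400 per well in 6-well plates and left to attach for 24 h. They were given test compound at 5 or 10 μM for 24 h, with medium alone as control. Cells were then washed with cold PBS and grown in fresh medium at 37 °C until control colonies reached ≥50 cells. Colonies were methanol-fixed, stained with 0.05% methylene blue and counted. Survival fraction is % of control, from five independent trials (n = 2 each).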

[5] = read-out: GI50 values (M) mean ± SD, MCF-7, MTT, 72 h exposure
[6] = read-out: GI50 values (M) mean ± SD, HCT-116, MTT, 72 h exposure
[7] = Homo sapiens, MCF7, 72 h, read-out: GI50 values (M) mean ± SD, MCF-7
[8] = Homo sapiens, HCT-116, 72 h, read-out: GI50 values (M) mean ± SD, HCT-116
[9] = Homo sapiens, MCF7, 72 h, read-out: GI50 values (µM) mean ±SD, MCF-7

| GI50 [2, 7] | GI50 [3, 8] | Compound | Selectivity indices (SI), MCF-7 [2] | Selectivity indices (SI), HCT-116 [3] | GI50 ([1]; Homo sapiens, MRC5, 72 h) | also measured |
| --- | --- | --- | --- | --- | --- | --- |
|  |  | N.N.[Cl][Pt][Cl] [cisplatin, reference compound] | 1.3 | 0.9 |  | GI50 ([1]; MTT, 72 h exposure): 9.7e-06 ± 4e-07 M; GI50 [2, 5]: 7.5e-06 ± 7e-07 M; GI50 [3, 6]: 9.8e-06 ± 2e-07 M |
| 3.7e-06 ± 4e-07 M | 6.9e-06 ± 2.5e-06 M | COc1ccc(OC)c(C=NNc2nc(-c3ccc(C#N)cc3)cs2)c1 [Compound 3j, 2-(2-(2,5-Dimethoxybenzylidene)hydrazinyl)-4-(4-cyanophenyl) thiazole] | 6.1 | 3.3 | 2.25e-05 ± 1e-07 M |  |
| 2.6e-06 ± 1e-07 M | 2.2e-06 ± 1e-07 M | N#Cc1ccc(-c2csc(NN=Cc3cc(F)cc(C(F)(F)F)c3)n2)cc1 [Compound 3q, 2-(2-(3-Fluoro-5-(trifluoromethyl)benzylidene) hydrazinyl)-4-(4-cyanophenyl) thiazole] | 3.5 | 4.1 | 9e-06 ± 1e-07 M | colony formation [4]: completely prevented colony formation |
| 3.66e-05 ± 1.4e-06 M | 2.2e-06 ± 5e-07 M | N#Cc1ccc(-c2csc(N/N=C/c3cccc(F)c3)n2)cc1 [b] |  |  | 1.68e-05 ± 5e-07 M |  |
| 9e-06 ± 1.2e-06 M | 4.4e-06 ± 2e-07 M | Cc1nc(C=NNc2nc(-c3ccc(C#N)cc3)cs2)sc1C [3d′, 2-(2-((4,5-Dimethylthiazol-2-yl)methylene) hydrazinyl)-4-(4-cyanophenyl) thiazole] | 2.5 | 5.1 | 2.25e-05 ± 2e-06 M |  |
| 2e-06 ± 8e-07 M | 4.7e-06 ± 1.3e-06 M | N#Cc1ccc(-c2csc(NN=Cc3ccc(C(F)(F)F)cc3C(F)(F)F)n2)cc1 [Compound 3m, 2-(2-(2,4-Bis-(trifluoromethyl)benzylidene) hydrazinyl)-4-(4-cyanophenyl) thiazole] | 8.3 | 3.5 | 1.65e-05 ± 6e-07 M |  |
| 4.5e-06 ± 1.4e-06 M | 6.5e-06 ± 2.6e-06 M | Cc1ccc(C=NNc2nc(-c3ccc(C#N)cc3)cs2)cc1C [Compound 3t, 2-(2-(3,4-Dimethylbenzylidene)hydrazinyl)-4-(4-cyanophenyl) thiazole] | 2.9 | 2 | 1.32e-05 ± 3e-07 M | colony formation [4]: completely prevented colony formation |
|  |  | N#Cc1ccc(-c2csc(NN=Cc3cccc(I)c3)n2)cc1 [Compound 3d, 2-(2-(3-Iodobenzylidene)hydrazinyl)-4-(4-cyanophenyl) thiazole] |  |  |  | GI50 [2, 9]: 2.3e-06 M; fold reduction in potency against HCT-116 cells ([3]; relative to its potency against MCF-7 cells): 5 fold |
|  |  | N#Cc1ccc(-c2csc(NN=Cc3ccccc3F)n2)cc1 [Compound 3a, 2-(2-(2-Fluorobenzylidene)hydrazinyl)-4-(4-cyanophenyl) thiazole] |  |  |  | colony formation [4]: completely prevented colony formation |
| 1.28e-05 ± 7e-07 M | 2.72e-05 ± 5e-07 M | N#Cc1ccc(-c2csc(NN=Cc3ccc(Cl)c(Cl)c3)n2)cc1 [Compound 3u, 2-(2-(3,4-Dichlorobenzylidene)hydrazinyl)-4-(4-cyanophenyl) thiazole] | 2.4 | 1.1 | 3.04e-05 ± 2e-07 M |  |
| 4.78e-05 ± 1.1e-06 M | 3.56e-05 ± 1.1e-06 M | COc1cc(C=NNc2nc(-c3ccc(C#N)cc3)cs2)cc(OC)c1 [Compound 3o, 2-(2-(3,5-Dimethoxybenzylidene)hydrazinyl)-4-(4-cyanophenyl) thiazole] | 0.4 | 0.5 | 1.65e-05 ± 5e-07 M |  |
| 4.1e-06 ± 4e-07 M | 9.7e-06 ± 4e-07 M | N#Cc1ccc(-c2csc(NN=Cc3cc(Cl)ccc3O)n2)cc1 [Compound 3g, 2-(2-(5-Chloro-2-hydroxybenzylidene) hydrazinyl)-4-(4-cyanophenyl) thiazole] | 4.1 | 1.7 | 1.68e-05 ± 7e-07 M |  |
| 2.3e-06 ± 2e-07 M | 1.13e-05 ± 7e-07 M | N#Cc1ccc(-c2csc(N/N=C/c3cccc(I)c3)n2)cc1 [d] |  |  | 3.49e-05 ± 3e-07 M |  |
|  |  | N#Cc1ccc(-c2csc(NN=Cc3cccc(F)c3)n2)cc1 [Compound 3b, 2-(2-(3-Fluorobenzylidene)hydrazinyl)-4-(4-cyanophenyl) thiazole] |  |  |  | GI50 [2, 9]: 3.66e-05 M; GI50 ([3]; Homo sapiens, HCT-116, 72 h, read-out: GI50 values (µM) mean ±SD, HCT-116): 2.2e-06 M |
| 7e-06 ± 2e-07 M | 1.5e-06 ± 8e-07 M | N#Cc1ccc(-c2csc(NN=Cc3c(F)cc(F)cc3F)n2)cc1 [Compound 3w, 2-(2-(2,4,6-Trifluorobenzylidene)hydrazinyl)-4-(4-cyanophenyl) thiazole] | 0.2 | 0.7 | 1.1e-06 ± 5e-07 M |  |
| 7.3e-06 ± 2e-07 M | 8.1e-06 ± 2e-07 M | N#Cc1ccc(-c2csc(NN=Cc3cc(F)cc(Br)c3)n2)cc1 [Compound 3p, 2-(2-(3-Bromo-5-fluorobenzylidene)hydrazinyl)-4-(4-cyanophenyl) thiazole] | 2.4 | 2.2 | 1.77e-05 ± 7e-07 M |  |
| 4.2e-06 ± 6e-07 M | 4e-06 ± 1e-06 M | Cc1cc(C)c(C=NNc2nc(-c3ccc(C#N)cc3)cs2)c(C)c1 [Compound 3v, 2-(2-(2,4,6-Trimethylbenzylidene)hydrazinyl)-4-(4-cyanophenyl) thiazole] | 2.7 | 2.8 | 1.12e-05 ± 3e-07 M |  |
| 4.3e-06 ± 3e-07 M | 6.2e-06 ± 5e-07 M | N#Cc1ccc(-c2csc(NN=Cc3cc(Br)cs3)n2)cc1 [3c′, 2-(2-((4-Bromothiophen-2-yl)methylene)hydrazinyl)-4-(4-cyanophenyl) thiazole] | 1.8 | 1.2 | 7.6e-06 ± 1e-07 M |  |
| 3.68e-05 ± 2.7e-06 M | 3.7e-05 ± 9e-07 M | COc1ccc(C=NNc2nc(-c3ccc(C#N)cc3)cs2)c(C)c1 [Compound 3k, 2-(2-(4-Methoxy-2-methylbenzylidene) hydrazinyl)-4-(4-cyanophenyl) thiazole] | 0.4 | 0.4 | 1.61e-05 ± 2e-07 M |  |
| 2.3e-06 ± 3e-07 M | 4.7e-06 ± 3e-07 M | N#Cc1ccc(-c2csc(NN=Cc3c(O)cc(O)cc3O)n2)cc1 [Compound 3x, 2-(2-(2,4,6-Trihydroxybenzylidene)hydrazinyl)-4-(4-cyanophenyl) thiazole] | 6.9 | 3.4 | 1.58e-05 ± 5e-07 M |  |
|  |  | 2-(2-(1-(4-Fluorophenyl)ethylidene)hydrazinyl)-4-(4-cyanophenyl) thiazole [Compound 3e] | 1.6 | 6.5 |  | GI50 ([1]; MTT, 72 h exposure): 4.47e-05 ± 2e-07 M; GI50 [2, 5]: 2.85e-05 ± 8e-07 M; GI50 [3, 6]: 6.9e-06 ± 2e-07 M |
| 2.7e-06 ± 1e-07 M | 1.6e-06 ± 4e-07 M | COc1cc(C=NNc2nc(-c3ccc(C#N)cc3)cs2)cc(OC)c1OC [Compound 3y, 2-(2-(3,4,5-Trimethoxybenzylidene)hydrazinyl)-4-(4-cyanophenyl) thiazole] | 8.7 | 14.6 | 2.34e-05 ± 3e-07 M |  |
| 3.4e-06 ± 1e-06 M | 3.1e-06 ± 1.5e-06 M | N#Cc1ccc(-c2csc(N/N=C/c3ccccc3F)n2)cc1 [a] |  |  | 1.66e-05 ± 1e-07 M |  |
| 2.5e-06 ± 2e-07 M | 1.9e-06 ± 5e-07 M | COc1cc(OC)c(OC)cc1C=NNc1nc(-c2ccc(C#N)cc2)cs1 [Compound 3z, 2-(2-(2,4,5-Trimethoxybenzylidene)hydrazinyl)-4-(4-cyanophenyl) thiazole] | 8.7 | 11.5 | 2.18e-05 ± 2e-07 M | fold increase in activity against HCT-116 cells ([3]; relative to compound 3j): 3.5 fold |
| 7.1e-06 ± 3e-07 M | 8e-06 ± 3e-07 M | Cc1ccc(C)c(C=NNc2nc(-c3ccc(C#N)cc3)cs2)c1 [Compound 3i, 2-(2-(2,5-Dimethylbenzylidene)hydrazinyl)-4-(4-cyanophenyl) thiazole] | 0.9 | 0.8 | 6.2e-06 ± 4e-07 M |  |
| 7.3e-06 ± 8e-07 M | 8.4e-06 ± 6e-07 M | CCOc1cc(C=NNc2nc(-c3ccc(C#N)cc3)cs2)ccc1O [Compound 3s, 2-(2-(3-Ethoxy-4-hydroxybenzylidene) hydrazinyl)-4-(4-cyanophenyl) thiazole] | 2.5 | 2.2 | 1.81e-05 ± 4e-07 M |  |
| 9.2e-06 ± 4e-07 M | 8.4e-06 ± 9e-07 M | COc1ccc(C=NNc2nc(-c3ccc(C#N)cc3)cs2)c(OC)c1 [Compound 3l, 2-(2-(2,4-Dimethoxybenzylidene)hydrazinyl)-4-(4-cyanophenyl) thiazole] | 3.3 | 3.6 | 3.01e-05 ± 6e-07 M | GI50 values (µM) mean ±SD, MRC-5 ([1]; MTT, 72 h exposure): no significant activity |
| 4.1e-06 ± 4e-07 M | 3e-06 ± 1e-06 M | N#Cc1ccc(-c2csc(NN=Cc3cc(Br)cc([N+](=O)[O-])c3)n2)cc1 [Compound 3r, 2-(2-(3-Bromo-5-nitrobenzylidene)hydrazinyl)-4-(4-cyanophenyl) thiazole] | 3 | 4.1 | 1.22e-05 ± 6e-07 M |  |

Reference: paper PMC9704493 (RSC Advances, 2022)
